This is a sample that favours compounds with a hit; in the whole collection about 5.3% have one here.
Mdm2 MdmX PPI: disrupts the human Mdm2-MdmX interaction; O15151+Q00987; SaOS-2 split-luciferase Mdm2/MdmX complementation, luminescence; inhibition, % at 8 µM; hit rate 3% among 330,000;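 active = inhibition of at least 50% at 8 µM in the primary screen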
Target sequence (O15151 whole entry, looked up): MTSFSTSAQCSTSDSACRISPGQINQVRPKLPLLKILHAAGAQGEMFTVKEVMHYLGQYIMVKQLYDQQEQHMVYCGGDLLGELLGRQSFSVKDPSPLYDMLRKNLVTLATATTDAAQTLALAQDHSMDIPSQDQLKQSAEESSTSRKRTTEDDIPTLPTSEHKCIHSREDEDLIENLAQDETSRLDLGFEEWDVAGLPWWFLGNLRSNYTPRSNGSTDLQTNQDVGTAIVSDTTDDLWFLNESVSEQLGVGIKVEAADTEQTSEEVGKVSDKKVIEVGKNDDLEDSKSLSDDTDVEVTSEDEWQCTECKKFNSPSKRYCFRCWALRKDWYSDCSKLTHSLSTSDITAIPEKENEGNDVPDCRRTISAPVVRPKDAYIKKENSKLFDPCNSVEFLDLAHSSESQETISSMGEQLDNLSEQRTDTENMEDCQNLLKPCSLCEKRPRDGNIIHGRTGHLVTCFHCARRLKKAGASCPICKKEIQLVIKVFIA
Target sequence (Q00987 whole entry, looked up): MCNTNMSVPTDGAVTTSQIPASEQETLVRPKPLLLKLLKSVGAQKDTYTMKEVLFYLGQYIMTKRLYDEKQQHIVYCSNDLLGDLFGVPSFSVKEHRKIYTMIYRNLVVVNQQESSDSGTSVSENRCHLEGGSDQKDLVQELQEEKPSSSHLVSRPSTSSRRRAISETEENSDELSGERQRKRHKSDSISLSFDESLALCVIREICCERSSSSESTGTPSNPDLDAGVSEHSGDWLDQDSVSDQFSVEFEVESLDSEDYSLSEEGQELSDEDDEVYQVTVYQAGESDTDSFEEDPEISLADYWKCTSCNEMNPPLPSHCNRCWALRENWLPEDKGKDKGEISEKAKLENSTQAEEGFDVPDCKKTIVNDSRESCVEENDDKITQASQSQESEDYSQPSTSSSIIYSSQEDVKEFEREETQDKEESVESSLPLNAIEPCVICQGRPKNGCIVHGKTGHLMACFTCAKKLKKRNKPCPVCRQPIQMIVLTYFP
Calb FLC: C. albicans growth modulation with fluconazole; growth inhibition, % (concentration not given with the values); C. albicans CaCi-2 (fluconazole-resistant clinical isolate) + fluconazole, Alamar Blue growth, 48 h; hit rate 0.57% among 300,000; AID 1979;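 active = growth inhibition above about 58% in most replicates, limit read from the data, passing the limit was not always enough; inconclusive = exactly half the replicates above a set limit; inactive = most replicates below a set limit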;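 also: all wells also contain fluconazole at 8 µg/ml as a sub-toxic cotreatment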
Beta cell apopt: beta cell apoptosis inhibition. INS-1E cytokine-induced death, ATP luminescence, 48 h; percent of positive-control rescue, neutral wells zero. protection from apoptosis, % (concentration not given with the values). hit rate 0.8% among 300,000. AID 435005;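 active = Every replicate reaches about 75%, or at least half do and their mean reaches it too, limit read from the data; inconclusive = At least half of replicates reach the limit but their mean does not; inactive = Under half of replicates reach the limit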;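 also: higher means more ATP so stronger rescue from cytokine killing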
CSC inhib: cancer stem cell inhibition; cancer stem cell-like cells viability, luminescence; inhibition, % at 7.5 µM; hit rate 1.1% among 300,000; AID 2717; in the data active = inhibition above about 75%; inconclusive = no clear call, values can overlap the other calls; tested in HMLE shEcad cells
NALP3 yeast inh: inhibitors of NALP3 inflammasome in yeast; Yeast reconstituted NLRP3/ASC/caspase-1, beta-gal luminescence, 24 h; hit rate 0.39% among 330,000; inhibition, % at 10 µM; AID 2825;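 active = inhibition of 50% or more; inactive = inhibition below 50%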
T cruzi repl: blocks replication of Trypanosoma cruzi. T. cruzi beta-gal in NIH3T3, luminescence, 90 h. inhibition, % (no concentration beside the values). hit rate 1.4% among 300,000. AID 1885;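 active = mean inhibition across valid replicates above about 55%, limit read from the data; inconclusive = mean below that limit but half or more replicates reach it; inactive = mean below it, under half of replicates reach it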;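 also: signal also drops with host cell toxicity which is not excluded here; higher percent means less beta-gal luminescence so fewer parasites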
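Assay system: NIH/3T3 host cells with β-galactosidase reporter T. cruzi; input: 5,000 host fibroblasts per well; compound: single 50 nL compound addition per well in DMSO; timing: ≥90 h infection period, 3 h prior cell attachment; measured by: GalScreen β-gal luminescence, detergent lysis, 60 min; evaluation: percent inhibition of parasite-derived β-gal signal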
Mdm2-MdmX conf: human Mdm2/MdmX binding inhibition, confirmed; shares compounds with Mdm2 MdmX PPI; luminescent assay; inhibition, % at 8 µM; hit rate 55% among 10,000; AID 489028; in the data active = inhibition above about 40%
FLuc counter: counter-screen for Mdm2/MdmX inhibitors: full-length luciferase; shares compounds with Mdm2 MdmX PPI; inhibition, % at 8 µM; hit rate 77% among 6,200; SaOS-2 full-length luciferase counterscreen, luminescence; AID 504607;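 active = mean inhibition at 8 µM reaching about 37%, which flags the compound as non-specific, limit read from the data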;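 also: p53-null SaOS-2 cells with luciferase driven by a doxycycline-inducible promoter; compound on cells about two nights before reading with doxycycline added after day one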
Each line names hits and unclear results; the compound was inactive in the other large screens (follow-up assays come after a bar, where shown).

Cc1nc(C(Cl)(Cl)Cl)nc2[nH]ccc(=O)c12	none
C/C(=N\Nc1nc(-c2ccccn2)nc2ccccc12)c1ccc(F)cc1	Mdm2 MdmX PPI 75, Beta cell apopt 87, CSC inhib 82 | Mdm2-MdmX conf inactive | FLuc counter inactive
C=CCC[C@H](Cc1ccc(F)cc1)C(=O)O[C@H](CNC(=O)[C@@H](CC=C)CC(=O)N(CCO)Cc1ccccc1)c1ccccc1	Mdm2 MdmX PPI 63.3, CSC inhib 96.5 (no result: Calb FLC, T cruzi repl) | Mdm2-MdmX conf inactive
CC(Oc1ccccc1F)C(=O)Nc1ccc2ccccc2c1 (centres undefined)	Mdm2 MdmX PPI 68.1 | Mdm2-MdmX conf 62.7 | FLuc counter 65.8
CCc1ccc(NC(=O)CSC2=C(C#N)C(c3ccco3)C3=C(CCCC3=O)N2)cc1 (centres undefined)	none
O=C1Nc2cc(C(=O)NCCCN3CCCC3)ccc2S/C1=C/c1ccccc1F	Mdm2 MdmX PPI 58 (no result: Beta cell apopt) | Mdm2-MdmX conf inactive
COc1cccc(-c2nn(-c3ccc(C)cc3)cc2C(=O)N2CCc3cc(OC)c(OC)cc3C2)c1	Mdm2 MdmX PPI 58 | Mdm2-MdmX conf 67 | FLuc counter 86
COC(=O)C1=C(C)N(c2ccc(Cl)c(Cl)c2)C(=O)C1	Mdm2 MdmX PPI 96.9 | Mdm2-MdmX conf inactive
COc1cc(-c2ccc(NC(=O)NC3CC3)c(OC)c2)ccc1NC(=O)NC1CC1	Mdm2 MdmX PPI 91.2 (no result: Calb FLC) | Mdm2-MdmX conf 57.5 | FLuc counter 73.3
CN(C)S(=O)(=O)c1ccc(C(=O)NCC2CC2(Cl)Cl)cc1 (centres undefined)	none (no result: Beta cell apopt)
Cc1cccc(C)c1NC(=O)Cn1nnc(-c2ccc(N3CCOCC3)cc2)n1	Mdm2 MdmX PPI 70 (no result: CSC inhib) | Mdm2-MdmX conf inactive
Cc1cc(NC(=O)c2cc(-c3ccccn3)nc3ccc(Br)cc23)no1	Mdm2 MdmX PPI 66.4 | Mdm2-MdmX conf inactive
CC1CCN(S(=O)(=O)c2ccc3c(c2)c(=O)c(C(=O)NCc2ccco2)cn3C)CC1	none
CC(C)(C)C(=O)N1CCN(c2ccc(NC(=O)c3ccc([N+](=O)[O-])o3)cc2)CC1	Mdm2 MdmX PPI 54 | Mdm2-MdmX conf 46 | FLuc counter inactive
N#Cc1nnn(-c2cc(Cl)cc(Cl)c2)c1N	none
COc1ccc([N+](=O)[O-])cc1COc1ccc2c(-c3ccccc3)cc(=O)oc2c1	Mdm2 MdmX PPI 52 | Mdm2-MdmX conf inactive
CCn1c(-c2csc3c2CCCC3)n[nH]c1=S	none
NC(=O)C1CCN(CC(=O)N2N=CCC2c2ccccc2)CC1 (centres undefined)	Calb FLC inconclusive
CCOC(=O)C1CCCN(c2cc(C)nc3cc(-c4ccc(Cl)cc4)nn23)C1 (centres undefined)	none
CC1CCc2cc(F)cc3c(O)c(C(=O)NCC4CCCO4)c(=O)n1c23 (centres undefined)	Mdm2 MdmX PPI 71 | Mdm2-MdmX conf 44 | FLuc counter inactive
COc1ccc(CCN2C(=O)CS/C2=N\NC(=O)c2ccc(C(C)(C)C)cc2)cc1OC	none
CC(C)(C)C(=O)O/N=C(\N)Cc1ccc(-c2csnn2)cc1	Mdm2 MdmX PPI 77 | Mdm2-MdmX conf inactive
COc1ccccc1NC(=O)/C(C#N)=C/C=C/c1ccco1	Mdm2 MdmX PPI 50 | Mdm2-MdmX conf 54 | FLuc counter 64
COc1ccc(S(N)(=O)=O)cc1C(=O)NCCCN1CCN(c2cccc(Cl)c2)CC1	none
CCOc1ccc(C(C(=O)NCC2CCCO2)N(Cc2cccs2)C(=O)c2snc(C(N)=O)c2N)cc1 (centres undefined)	Mdm2 MdmX PPI 50 | Mdm2-MdmX conf 51 | FLuc counter 78
N/C(=N\OC(=O)c1cccc2ccccc12)c1cccc([N+](=O)[O-])c1	Mdm2 MdmX PPI 76 | Mdm2-MdmX conf 58 | FLuc counter 128
CCOC(=O)c1[nH]c2ccc(Cl)cc2c1NC(=O)/C=C/c1ccc2c(c1)OCO2	Mdm2 MdmX PPI 56 | Mdm2-MdmX conf 45 | FLuc counter 94
O=C(CCN1C(=O)/C(=C\c2ccccc2F)SC1=S)N1CCCCC1	Mdm2 MdmX PPI 93 | Mdm2-MdmX conf 67 | FLuc counter 105
CCC(/C=C1\Sc2ccc(OC)cc2N1CC)=C\c1sc2ccc(OC)cc2[n+]1CCCS(=O)(=O)[O-]	Mdm2 MdmX PPI 54, Beta cell apopt 103 | Mdm2-MdmX conf inactive
Cc1ccc(NC(=O)CCn2ccc([N+](=O)[O-])n2)nc1	none
CCCCN(C(=O)c1ccc2c(c1)OCO2)c1c(N)n(CC(C)C)c(=O)[nH]c1=O	none (no result: Calb FLC, T cruzi repl)
Oc1[nH]c2ccccc2c1N=NC(=S)NCC1CCCO1 (centres undefined)	none
COc1ccc(S(=O)(=O)N2CCCCCC2)cc1NC(=O)c1ccccc1S(C)(=O)=O	none (no result: Calb FLC, CSC inhib, T cruzi repl)
CC(C)Cc1ccc(C(C)C(=O)Nc2ncccn2)cc1 (centres undefined)	none
O=C(c1ccccc1)c1cnc(Nc2ccc(Cl)c(Cl)c2)s1	Mdm2 MdmX PPI 71 | Mdm2-MdmX conf inactive
CC(=O)Nc1cc(-c2nn(C)c(=O)c3ccccc23)ccc1N1CCCCC1	none
Oc1c(CN2CCCCC2)cc(COCc2ccccc2)c2cccnc12	Mdm2 MdmX PPI 52, T cruzi repl 72 | Mdm2-MdmX conf 49 | FLuc counter 44
COc1ccc(Oc2c(Cl)cnn(-c3ccc(Cl)c(Cl)c3)c2=O)cc1	Mdm2 MdmX PPI 85, CSC inhib inconclusive | Mdm2-MdmX conf inactive
CS(=O)(=O)c1nc(-c2ccco2)cc(C(F)(F)F)n1	Mdm2 MdmX PPI 100, Beta cell apopt 80, CSC inhib 112, T cruzi repl 55 | Mdm2-MdmX conf 100 | FLuc counter inactive
COc1c(Cl)cnn(-c2ccc(C)cc2)c1=O	none
C/C(=N\NC(=O)c1ccc(NS(=O)(=O)c2cccs2)cc1)c1ccccn1	Mdm2 MdmX PPI 58.1, Beta cell apopt 85.9 | Mdm2-MdmX conf inactive

Source: PubChem
